To fix the notation:
B1: Osa-1-4 twister ribozyme (parent)
chain: CCGCCUAACACUGCCAAUGCCGGUCCCAAGCCCGGAUAAAAGUGGAGGGGGCGG

The variants in the series derive from B1. Briefly: self-cleavage, relative activity (ratio to wild type); higher = more cleavage; co-transcriptional. Put shortly:
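A DNA template was synthesised for a 54-nucleotide twister ribozyme from Oryza sativa, with 97 % wild-type base and 1 % of each other base at each of the 48 positions downstream of the cleavage site. The ribozyme cleaved itself co-transcriptionally during 2 h of in vitro transcription at 37 °C. Reverse transcription with a template-switching oligonucleotide, PCR amplification and deep sequencing followed, and cleavage status came from reads with or without upstream sequence. Relative activity is the fraction cleaved normalised to wild type.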
For the variant A40C U37C, the self-cleavage is 0.07.
As to A40C U37G, the self-cleavage was 0.12.
Take A40C U37A: the self-cleavage is 0.07.
The same measure for A40G A8C: 0.06.
On to A40G A8U, for which the self-cleavage came out at 0.11.
Regarding A40G A8G, the self-cleavage was found to be 0.18.
Turning to A40C C26G, the self-cleavage was 0.02.
Take A40C C26A: the self-cleavage is 0.02.
A40C C26U: the self-cleavage turned out to be 0.04.
In the case of A40G G19C it was 0.07; in that of A40G G19A, 0.18; in that of A40G G19U, 0.11.
In the case of A39U U24A it was 0.07; in that of A39U U24C, 0.12.
As to A39U U24G, the self-cleavage is 0.03.
Consider A39U G49U, for which the self-cleavage turned out to be 0.08.
Turning to A39U G49C, the self-cleavage stood at 0.06.
The same measure for A39U G49A: 0.11; for A40G G50C: 0.29.
In the case of A40G G50U it was 0.54; in that of A40G G50A, 0.43.
Take A40C U43G: the self-cleavage worked out at 0.07.
On to A40C U43C, for which the self-cleavage was determined as 0.07.
In the case of A40C U43A it was 0.07; in that of A40G G34A, 0.44; in that of A40G G34C, 0.2.
In the case of A40G G34U it was 0.22.
Consider A40G U24A, for which the self-cleavage was 0.07.
Take A40G U24C: the self-cleavage turned out to be 0.08.
As for A40G U24G, the self-cleavage is 0.02.
Regarding A40C A7C, the self-cleavage amounted to 0.02.
Turning to A40C A7G, the self-cleavage amounted to 0.06.
In the case of A40C A7U it was 0.02; in that of A40C C11G, 0.03; in that of A40C C11U, 0.07.
On to A40C C11A, for which the self-cleavage amounted to 0.05.
The same measure for A39U G45A: 0.12; for A39U G45U: 0.05.
Take A39U G45C: the self-cleavage amounted to 0.06.
In the case of A40G G51A it was 0.25.
For the variant A40G G51U, the self-cleavage came out at 0.12.
For the variant A40G G51C, the self-cleavage was 0.07.
Turning to A39U G34A, the self-cleavage turned out to be 0.68.
Take A39U G34C: the self-cleavage came out at 0.25.
As for A39U G34U, the self-cleavage is 0.53.
Regarding A40G G54A, the self-cleavage is 0.3.
Take A40G G54C: the self-cleavage came to 0.26.
For A40G G54U, the self-cleavage worked out at 0.46.
Turning to A40U C14G, the self-cleavage was 0.13.
A40U C14A: the self-cleavage is 0.15.
In the case of A40U C14U it was 0.11; in that of A40G C52A, 0.52.
In the case of A40G C52G it was 0.65; in that of A40G C52U, 0.94.
With A39U U37G, the self-cleavage stood at 1.02.
On to A39U U37C, for which the self-cleavage worked out at 1.
In the case of A39U U37A it was 0.99; in that of A40C G50C, 0.07; in that of A40C G50A, 0.08.
Take A40C G50U: the self-cleavage is 0.07.
On to A40C G48C, for which the self-cleavage was 0.02.
Turning to A40C G48U, the self-cleavage turned out to be 0.03.
On to A40C G48A, for which the self-cleavage came out at 0.02.
Turning to A39U C32G, the self-cleavage worked out at 0.1.
Take A39U C32U: the self-cleavage was 0.11.
The same measure for A40G U18C: 0.72.
In the case of A40G U18A it was 0.88.
Consider A40G U18G, for which the self-cleavage was found to be 0.76.
In the case of A40C C9G it was 0.07.
Regarding A40C C9U, the self-cleavage came to 0.05.
On to A40C C9A, for which the self-cleavage worked out at 0.02.
Consider A40U A7G, for which the self-cleavage turned out to be 0.13.
As to A40U A7C, the self-cleavage came out at 0.04.
With A40U A7U, the self-cleavage came to 0.08.
For the variant A40C G53C, the self-cleavage came out at 0.04.
In the case of A40C G53A it was 0.09; in that of A40C G53U, 0.05.
The same measure for A40C C14A: 0.04.
A40C C14G: the self-cleavage was found to be 0.03.
In the case of A40C C14U it was 0.05; in that of A40C C25A, 0.03.
In the case of A40C C25G, the self-cleavage worked out at 0.03.
In the case of A40C C25U it was 0.04; in that of A40U C11U, 0.33.
With A40U C11G, the self-cleavage was found to be 0.06.
For the variant A40U C11A, the self-cleavage worked out at 0.1.
The same measure for A40U A41U: 0.83; for A40U A41C: 0.87.
A40U A41G: the self-cleavage is 0.1.
On to A40C G47A, for which the self-cleavage turned out to be 0.05.
The same measure for A40C G47U: 0.04; for A40C G47C: 0.03; for A40U C15A: 0.11.
As for A40U C15G, the self-cleavage was 0.11.
Turning to A40G A7C, the self-cleavage was 0.05.
Regarding A40G A7U, the self-cleavage came out at 0.08.
Turning to A40G A7G, the self-cleavage amounted to 0.35.
In the case of A40G G49A it was 0.09; in that of A40G G49U, 0.09.
Consider A40G G49C, for which the self-cleavage came out at 0.07.
Regarding A40C G45U, the self-cleavage was determined as 0.03.
As for A40C G45A, the self-cleavage is 0.04.
In the case of A40C G45C, the self-cleavage came out at 0.03.
As for A40C C21A, the self-cleavage was determined as 0.07.
For A40C C21G, the self-cleavage turned out to be 0.02.
In the case of A40C C21U, the self-cleavage amounted to 0.09.
The same measure for A40G C32A: 0.06; for A40G C32U: 0.09; for A40G C32G: 0.1.
As for A40G C25U, the self-cleavage worked out at 0.14.
As for A40G C25G, the self-cleavage amounted to 0.06.
With A40G C25A, the self-cleavage was 0.06.
Consider A40C G23C, for which the self-cleavage was 0.02.
Take A40C G23U: the self-cleavage was found to be 0.02.
Consider A40C G23A, for which the self-cleavage amounted to 0.06.
As for A39U G50U, the self-cleavage turned out to be 1.01.
On to A39U G50C, for which the self-cleavage is 0.82.
Regarding A39U G50A, the self-cleavage turned out to be 0.63.
Consider A40C C20U, for which the self-cleavage came out at 0.08.
The same measure for A40C C20G: 0.04; for A40C C20A: 0.09; for A40G G45U: 0.07.
On to A40G G45C, for which the self-cleavage came out at 0.07.
Regarding A40G G45A, the self-cleavage is 0.09.
For the variant A40G G48A, the self-cleavage stood at 0.08.
For A40G G48C, the self-cleavage is 0.08.
For the variant A40G G48U, the self-cleavage worked out at 0.06.
Take A40G G35U: the self-cleavage worked out at 0.69.
For the variant A40G G35C, the self-cleavage came to 0.12.
The same measure for A40G G35A: 0.71; for A40C G22C: 0.02.
In the case of A40C G22A it was 0.09.
Regarding A40C G22U, the self-cleavage is 0.07.
Take A40G G42A: the self-cleavage amounted to 0.14.
As for A40G G42U, the self-cleavage worked out at 0.07.
Regarding A40G G42C, the self-cleavage came out at 0.13.
With A40C G34U, the self-cleavage was 0.05.
For A40C G34C, the self-cleavage came out at 0.06.
Consider A40C G34A, for which the self-cleavage was found to be 0.06.
For A40G G23U, the self-cleavage was 0.05.
A40G G23C: the self-cleavage was determined as 0.06.
Take A40G G23A: the self-cleavage is 0.12.
Consider A40G G53A, for which the self-cleavage stood at 0.2.
As to A40G G53C, the self-cleavage is 0.08.
For the variant A40G G53U, the self-cleavage was determined as 0.12.
The same measure for A40C U18G: 0.09.
For the variant A40C U18C, the self-cleavage came out at 0.08.
As to A40C U18A, the self-cleavage amounted to 0.07.
As for A40C C33A, the self-cleavage was determined as 0.05.
Take A40C C33G: the self-cleavage is 0.02.
In the case of A40C C33U it was 0.04.
Take A39U C33G: the self-cleavage came to 0.07.
The same measure for A39U C33U: 0.52.
For the variant A39U C33A, the self-cleavage was 0.09.
Turning to A40C G42A, the self-cleavage came out at 0.07.
As to A40C G42C, the self-cleavage is 0.06.
For A40C G42U, the self-cleavage came out at 0.03.
Regarding A40G C11G, the self-cleavage is 0.13.
On to A40G C11A, for which the self-cleavage came to 0.14.
In the case of A40G C11U, the self-cleavage worked out at 0.32.
Take A40C G35A: the self-cleavage was 0.08.
As for A40C G35C, the self-cleavage came to 0.05.
As for A40C G35U, the self-cleavage is 0.08.
Take A40C C27U: the self-cleavage was 0.03.
With A40C C27G, the self-cleavage came out at 0.02.
For the variant A40C C27A, the self-cleavage came to 0.05.
With A40G U37C, the self-cleavage was determined as 0.9.

The values are drawn from the RNAGym collection of RNA variant scans (doi:10.1002/anie.201605470).
